Tests used:
Assay type in all cases: biochemical
He-PTP = target: T1, He-PTP (Homo sapiens, UniProt P35236); assay: PTP activity assay with pNPP, He-PTP
T1 sequence (P35236 1-360): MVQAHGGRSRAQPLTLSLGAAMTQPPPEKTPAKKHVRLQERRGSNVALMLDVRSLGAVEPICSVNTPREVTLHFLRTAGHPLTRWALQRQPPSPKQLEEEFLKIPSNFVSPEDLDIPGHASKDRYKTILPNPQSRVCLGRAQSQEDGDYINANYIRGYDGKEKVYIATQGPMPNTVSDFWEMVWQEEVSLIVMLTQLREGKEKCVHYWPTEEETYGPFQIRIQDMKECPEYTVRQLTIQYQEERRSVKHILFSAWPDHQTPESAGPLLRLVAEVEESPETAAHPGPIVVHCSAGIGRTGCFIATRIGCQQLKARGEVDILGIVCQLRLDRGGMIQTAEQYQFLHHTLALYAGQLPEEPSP
Method in brief: (§1)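 Reactions started by adding enzyme to mixtures with various pNPP and test-compound concentrations. Rates were fitted with an enzyme-kinetics model for Ki.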

Lyp = target: T2, Lyp (Homo sapiens, UniProt Q9Y2R2); assay: PTP activity assay with pNPP, Lyp
T2 sequence (Q9Y2R2 1-807): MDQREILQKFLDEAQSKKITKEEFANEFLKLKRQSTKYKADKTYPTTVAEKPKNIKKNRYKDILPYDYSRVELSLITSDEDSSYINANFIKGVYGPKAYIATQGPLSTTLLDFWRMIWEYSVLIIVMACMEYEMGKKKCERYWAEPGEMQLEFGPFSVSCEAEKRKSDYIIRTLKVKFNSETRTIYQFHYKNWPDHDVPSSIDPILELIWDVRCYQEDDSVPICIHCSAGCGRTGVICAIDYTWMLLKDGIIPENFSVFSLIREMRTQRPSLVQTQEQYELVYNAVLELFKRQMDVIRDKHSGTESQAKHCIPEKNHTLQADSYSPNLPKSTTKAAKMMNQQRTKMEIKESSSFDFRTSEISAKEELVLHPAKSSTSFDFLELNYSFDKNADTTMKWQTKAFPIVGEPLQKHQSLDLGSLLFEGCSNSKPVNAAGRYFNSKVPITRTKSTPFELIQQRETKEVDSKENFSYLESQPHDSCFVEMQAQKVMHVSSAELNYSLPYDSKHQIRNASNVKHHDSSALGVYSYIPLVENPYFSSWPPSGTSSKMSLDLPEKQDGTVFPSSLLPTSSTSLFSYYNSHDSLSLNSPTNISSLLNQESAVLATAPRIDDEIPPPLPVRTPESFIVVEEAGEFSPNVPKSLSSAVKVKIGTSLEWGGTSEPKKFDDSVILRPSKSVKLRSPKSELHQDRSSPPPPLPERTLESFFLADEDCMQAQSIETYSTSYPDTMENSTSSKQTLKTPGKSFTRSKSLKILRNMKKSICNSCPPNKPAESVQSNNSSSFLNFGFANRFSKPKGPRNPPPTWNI

FAP1 = FAP1 (Homo sapiens, UniProt Q12923); assay: PTP activity assay with pNPP, FAP1
Method in brief: as §1

LAR = LAR (Homo sapiens, UniProt P10586); assay: PTP activity assay with pNPP, LAR
Method in brief: as §1

CD45 = target: T3, CD45 (Homo sapiens, UniProt P08575); assay: PTP activity assay with pNPP, CD45
T3 sequence (P08575 26-1306): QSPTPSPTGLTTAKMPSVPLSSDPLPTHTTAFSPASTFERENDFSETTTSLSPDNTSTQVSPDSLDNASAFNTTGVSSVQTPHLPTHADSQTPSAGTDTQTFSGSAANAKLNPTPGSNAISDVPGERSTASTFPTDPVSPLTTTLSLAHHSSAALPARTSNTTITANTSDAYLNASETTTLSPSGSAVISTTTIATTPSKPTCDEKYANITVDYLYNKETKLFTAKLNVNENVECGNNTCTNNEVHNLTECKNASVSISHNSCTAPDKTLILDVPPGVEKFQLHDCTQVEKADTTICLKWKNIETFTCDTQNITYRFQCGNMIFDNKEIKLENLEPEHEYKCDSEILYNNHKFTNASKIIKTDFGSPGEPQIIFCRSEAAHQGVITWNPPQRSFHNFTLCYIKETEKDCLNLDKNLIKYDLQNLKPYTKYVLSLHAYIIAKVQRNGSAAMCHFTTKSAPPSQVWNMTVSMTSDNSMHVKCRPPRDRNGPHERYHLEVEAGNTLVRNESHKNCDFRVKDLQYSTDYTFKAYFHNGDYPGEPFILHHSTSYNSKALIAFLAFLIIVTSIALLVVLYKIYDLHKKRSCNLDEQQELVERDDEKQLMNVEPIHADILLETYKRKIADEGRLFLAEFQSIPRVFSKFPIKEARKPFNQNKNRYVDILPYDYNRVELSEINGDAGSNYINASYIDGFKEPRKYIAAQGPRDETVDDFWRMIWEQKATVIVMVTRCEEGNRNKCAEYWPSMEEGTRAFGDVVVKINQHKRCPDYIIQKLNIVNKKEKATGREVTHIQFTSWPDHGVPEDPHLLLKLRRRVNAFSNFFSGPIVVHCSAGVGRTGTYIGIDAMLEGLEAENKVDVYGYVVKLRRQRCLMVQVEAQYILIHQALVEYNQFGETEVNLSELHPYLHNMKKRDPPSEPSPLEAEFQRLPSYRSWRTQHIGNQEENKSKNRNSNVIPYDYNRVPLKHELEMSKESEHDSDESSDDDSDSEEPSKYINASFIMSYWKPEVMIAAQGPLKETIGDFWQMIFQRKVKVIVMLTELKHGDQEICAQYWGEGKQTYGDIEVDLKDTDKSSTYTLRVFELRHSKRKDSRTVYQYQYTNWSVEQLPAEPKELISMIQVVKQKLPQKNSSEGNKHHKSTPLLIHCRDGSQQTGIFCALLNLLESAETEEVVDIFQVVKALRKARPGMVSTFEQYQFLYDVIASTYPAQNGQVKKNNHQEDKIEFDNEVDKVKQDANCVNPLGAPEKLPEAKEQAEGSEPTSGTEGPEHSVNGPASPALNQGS
Method in brief: as §1

Measured: Ki

Sequence of LAR (P10586 30-1907, species assumed): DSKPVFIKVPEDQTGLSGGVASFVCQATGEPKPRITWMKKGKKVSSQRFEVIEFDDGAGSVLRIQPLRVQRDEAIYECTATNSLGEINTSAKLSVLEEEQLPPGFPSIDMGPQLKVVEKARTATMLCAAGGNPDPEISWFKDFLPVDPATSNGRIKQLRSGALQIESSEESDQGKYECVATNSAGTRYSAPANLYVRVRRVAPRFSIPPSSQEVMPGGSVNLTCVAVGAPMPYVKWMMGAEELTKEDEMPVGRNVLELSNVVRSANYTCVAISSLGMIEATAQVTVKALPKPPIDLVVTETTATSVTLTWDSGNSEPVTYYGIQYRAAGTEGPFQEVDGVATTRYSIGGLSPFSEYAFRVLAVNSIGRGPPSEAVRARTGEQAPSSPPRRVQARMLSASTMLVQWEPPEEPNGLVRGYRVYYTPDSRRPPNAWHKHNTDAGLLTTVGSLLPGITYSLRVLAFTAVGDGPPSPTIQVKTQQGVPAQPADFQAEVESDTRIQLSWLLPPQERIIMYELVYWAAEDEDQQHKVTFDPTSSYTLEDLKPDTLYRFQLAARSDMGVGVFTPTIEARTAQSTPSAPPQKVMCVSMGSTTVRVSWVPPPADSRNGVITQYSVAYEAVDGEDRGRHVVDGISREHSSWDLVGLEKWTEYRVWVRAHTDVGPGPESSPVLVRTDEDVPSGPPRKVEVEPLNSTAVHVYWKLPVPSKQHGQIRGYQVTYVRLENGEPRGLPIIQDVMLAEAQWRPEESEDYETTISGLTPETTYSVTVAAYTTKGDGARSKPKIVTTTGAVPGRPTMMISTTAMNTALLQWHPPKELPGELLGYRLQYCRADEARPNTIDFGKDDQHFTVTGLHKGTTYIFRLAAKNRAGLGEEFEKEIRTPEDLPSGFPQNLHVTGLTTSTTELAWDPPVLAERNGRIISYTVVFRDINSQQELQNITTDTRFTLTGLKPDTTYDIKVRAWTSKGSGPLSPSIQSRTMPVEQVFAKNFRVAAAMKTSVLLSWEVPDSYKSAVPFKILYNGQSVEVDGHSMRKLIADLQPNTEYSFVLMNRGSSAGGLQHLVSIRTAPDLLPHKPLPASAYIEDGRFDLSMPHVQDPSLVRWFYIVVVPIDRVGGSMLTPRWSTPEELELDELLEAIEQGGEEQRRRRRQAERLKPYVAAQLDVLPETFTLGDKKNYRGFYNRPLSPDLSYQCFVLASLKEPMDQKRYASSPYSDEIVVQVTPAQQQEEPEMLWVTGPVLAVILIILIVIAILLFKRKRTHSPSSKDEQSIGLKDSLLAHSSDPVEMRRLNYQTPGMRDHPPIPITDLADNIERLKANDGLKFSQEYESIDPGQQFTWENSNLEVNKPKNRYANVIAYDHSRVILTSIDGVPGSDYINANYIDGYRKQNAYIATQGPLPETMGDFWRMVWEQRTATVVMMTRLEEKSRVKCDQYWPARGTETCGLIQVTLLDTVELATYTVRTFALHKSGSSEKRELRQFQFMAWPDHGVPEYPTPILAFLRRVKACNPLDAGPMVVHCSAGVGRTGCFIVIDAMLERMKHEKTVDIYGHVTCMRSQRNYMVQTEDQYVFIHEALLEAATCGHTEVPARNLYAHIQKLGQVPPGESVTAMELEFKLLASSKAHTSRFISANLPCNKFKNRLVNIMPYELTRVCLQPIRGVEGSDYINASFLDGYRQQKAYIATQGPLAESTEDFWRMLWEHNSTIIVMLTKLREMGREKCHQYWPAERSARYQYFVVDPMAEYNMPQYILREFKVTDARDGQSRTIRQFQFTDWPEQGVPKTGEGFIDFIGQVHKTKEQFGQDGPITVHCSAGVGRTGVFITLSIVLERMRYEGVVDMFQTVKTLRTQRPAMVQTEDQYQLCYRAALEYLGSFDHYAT
Sequence of FAP1 (Q12923 whole entry, species assumed): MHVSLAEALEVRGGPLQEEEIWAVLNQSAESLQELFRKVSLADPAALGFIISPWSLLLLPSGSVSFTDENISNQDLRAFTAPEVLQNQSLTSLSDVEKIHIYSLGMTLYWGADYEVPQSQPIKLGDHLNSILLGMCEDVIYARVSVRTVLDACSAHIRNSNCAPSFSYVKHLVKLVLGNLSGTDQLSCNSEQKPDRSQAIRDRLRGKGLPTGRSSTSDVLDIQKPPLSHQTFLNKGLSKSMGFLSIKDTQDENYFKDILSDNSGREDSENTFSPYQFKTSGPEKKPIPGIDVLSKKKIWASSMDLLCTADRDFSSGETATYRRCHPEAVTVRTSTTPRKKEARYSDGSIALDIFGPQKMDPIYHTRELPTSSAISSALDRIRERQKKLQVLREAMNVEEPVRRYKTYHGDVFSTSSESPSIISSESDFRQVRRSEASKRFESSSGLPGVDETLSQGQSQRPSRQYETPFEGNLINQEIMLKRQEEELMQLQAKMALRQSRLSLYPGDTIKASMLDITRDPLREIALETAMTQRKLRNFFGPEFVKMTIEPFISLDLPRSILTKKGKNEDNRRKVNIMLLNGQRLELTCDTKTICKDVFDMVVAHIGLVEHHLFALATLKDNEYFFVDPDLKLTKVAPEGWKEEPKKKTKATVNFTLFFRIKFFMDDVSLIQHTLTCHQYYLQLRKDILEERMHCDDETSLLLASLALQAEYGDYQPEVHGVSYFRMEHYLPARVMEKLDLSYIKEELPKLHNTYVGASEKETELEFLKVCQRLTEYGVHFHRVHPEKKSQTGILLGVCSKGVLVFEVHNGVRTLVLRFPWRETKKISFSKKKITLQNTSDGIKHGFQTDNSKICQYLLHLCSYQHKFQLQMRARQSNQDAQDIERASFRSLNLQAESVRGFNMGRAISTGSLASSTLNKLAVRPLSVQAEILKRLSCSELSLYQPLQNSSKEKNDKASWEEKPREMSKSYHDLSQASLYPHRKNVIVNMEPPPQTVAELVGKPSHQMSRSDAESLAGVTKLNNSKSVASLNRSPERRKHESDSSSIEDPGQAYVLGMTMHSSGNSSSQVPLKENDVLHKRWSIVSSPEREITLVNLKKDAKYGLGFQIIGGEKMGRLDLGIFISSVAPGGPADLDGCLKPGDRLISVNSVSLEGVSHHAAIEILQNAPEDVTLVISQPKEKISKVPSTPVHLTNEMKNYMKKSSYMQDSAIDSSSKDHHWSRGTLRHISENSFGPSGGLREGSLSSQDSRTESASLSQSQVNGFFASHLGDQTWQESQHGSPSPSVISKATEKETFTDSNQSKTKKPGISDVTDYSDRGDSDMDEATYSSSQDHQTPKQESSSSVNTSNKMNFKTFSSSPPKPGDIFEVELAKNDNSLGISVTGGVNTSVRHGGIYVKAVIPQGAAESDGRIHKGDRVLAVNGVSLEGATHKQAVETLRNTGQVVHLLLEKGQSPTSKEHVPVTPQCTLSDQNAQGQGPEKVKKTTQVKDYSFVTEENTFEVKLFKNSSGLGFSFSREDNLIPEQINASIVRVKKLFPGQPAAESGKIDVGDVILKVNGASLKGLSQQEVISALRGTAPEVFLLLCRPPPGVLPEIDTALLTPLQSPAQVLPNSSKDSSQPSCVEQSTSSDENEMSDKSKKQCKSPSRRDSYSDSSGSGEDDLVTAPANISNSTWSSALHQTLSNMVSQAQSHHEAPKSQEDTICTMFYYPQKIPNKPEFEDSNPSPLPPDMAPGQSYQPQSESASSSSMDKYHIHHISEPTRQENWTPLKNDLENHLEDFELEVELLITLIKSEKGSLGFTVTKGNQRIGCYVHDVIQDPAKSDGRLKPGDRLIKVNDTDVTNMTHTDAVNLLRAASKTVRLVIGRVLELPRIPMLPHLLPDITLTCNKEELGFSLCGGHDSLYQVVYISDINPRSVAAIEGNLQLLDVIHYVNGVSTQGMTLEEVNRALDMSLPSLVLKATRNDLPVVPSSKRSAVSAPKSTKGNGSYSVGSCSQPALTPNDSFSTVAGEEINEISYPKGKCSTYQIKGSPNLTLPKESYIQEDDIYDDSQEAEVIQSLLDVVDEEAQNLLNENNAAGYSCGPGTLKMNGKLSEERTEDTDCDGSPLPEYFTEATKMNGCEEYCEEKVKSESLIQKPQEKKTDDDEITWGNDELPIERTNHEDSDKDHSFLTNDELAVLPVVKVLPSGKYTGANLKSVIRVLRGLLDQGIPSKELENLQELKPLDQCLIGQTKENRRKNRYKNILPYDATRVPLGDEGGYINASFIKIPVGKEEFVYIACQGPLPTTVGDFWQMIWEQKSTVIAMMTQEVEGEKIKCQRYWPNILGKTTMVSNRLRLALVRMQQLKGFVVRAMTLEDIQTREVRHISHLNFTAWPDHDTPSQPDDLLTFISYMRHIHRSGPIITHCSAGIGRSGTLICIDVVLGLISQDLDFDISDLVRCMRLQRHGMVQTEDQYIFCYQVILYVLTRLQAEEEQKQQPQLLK

CCc1ccc(C(=O)NCCCC[C@H](NC(=O)[C@H](Cc2ccc(C(F)(F)P(=O)(O)O)cc2)NC(=O)[C@H](Cc2ccccc2)NC(=O)CO[C@H]2C[C@@H](C)CC[C@@H]2C(C)C)C(N)=O)cc1 [Compound 8]
> 1000 nM: all assays above

From paper PMC2741613 (Journal of the American Chemical Society, 2009)
